In article PMC9289880 (Journal of Medicinal Chemistry, 2022):
Read-outs that look alike come from different tables or passages of the source. *1 amine or outer side, *2 acyl side, *3 side chain or, on linkers, in order; H or OH if unused. Where a SMILES comes first, the peptide text is derived from it. Bridges are numbered along the chain shown (N, C = ends). [ ]: non-standard residue; d: D form. Pro(3R-Ph) = O=C(O)[C@H]1NCC[C@@H]1c1ccccc1; Bip = N[C@@H](Cc1ccc(-c2ccccc2)cc1)C(=O)O; αMeS = C[C@](N)(CO)C(=O)O; CH2 = C([*:1])[*:2]

Experiments:
KRAS^G12D = KRAS^G12D (Homo sapiens, UniProt P01116, G12D); experiment: SOS-catalyzed guanine nucleotide exchange; assay type: biochemical
KRAS^G12D, sequence (P01116 1-188 isoform P01116-2 G12D): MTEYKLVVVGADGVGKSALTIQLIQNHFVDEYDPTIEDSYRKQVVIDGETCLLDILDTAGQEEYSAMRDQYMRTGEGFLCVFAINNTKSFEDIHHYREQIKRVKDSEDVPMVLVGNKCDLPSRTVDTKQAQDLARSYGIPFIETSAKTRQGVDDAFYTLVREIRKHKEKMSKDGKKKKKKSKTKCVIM

[1] = Cell homogenate stability assay; assay type: in vitro ADME; settings: human
How it was run: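 HeLa cells suspended at 1 × 10^6 cells/mL, probe-sonicated on ice until homogeneous, then frozen at −20 °C until use. Peptides incubated with the homogenate (1 × 10^6 cells/mL equivalent). Loss of parent peptide over increasing time quantified by LC-MS/MS.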

pERK, AsPC-1 cells = experiment: AlphaScreen pERK assay in AsPC-1 cells; assay type: cell-based; settings: pERK
How it was run: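 AsPC-1 cells grown in RPMI 1640 (GlutaMAX, HEPES) with 10% FBS and penicillin/streptomycin. Seeded at 15 000 cells/well and held overnight at 37 °C, 5% CO2, then switched to serum-free medium. Compound dose-response series added acoustically, then incubated 2 and 18 h. Cells washed with DPBS and lysed with protease inhibitors. pERK (615 nm) and total ERK (535 nm) read by AlphaScreen SureFire multiplex. pERK/total ERK ratio fitted to 4-parameter logistic.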

pERK, A375 cells = experiment: AlphaScreen pERK counter screen in A375 cells; assay type: cell-based
AsPC-1 cells = experiment: LDH release; assay type: cell-based; settings: 18 h LDH release assay
How it was run: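 AsPC-1 cells seeded at 15 000/well overnight, then dosed with a compound titration in serum-free medium at 37 °C, 5% CO2. At 18 h post dose, part of the medium was transferred and mixed 1:1 with CytoTox-ONE reagent. Plates shaken 45 min at ambient temperature and fluorescence read (ex 560/em 590 nm). Dose-response curves fitted to 4-parameter logistic.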

HeLa cells = experiment: NanoClick cell permeability assay; assay type: in vitro ADME, Human
[2] = read-out: AlphaScreen (AsPC-1) 2 h IC50, AsPC-1, 2 h
[3] = read-out: AlphaScreen (AsPC-1) 18 h IC50, AsPC-1, 18 h

SMILES: CC[C@H](C)[C@@H]1NC(=O)[C@H](Cc2ccc(-c3ccccc3)cc2)NC(=O)[C@H](CC(C)C)NC(=O)[C@@H]2[C@@H](c3ccccc3)CCN2C(=O)[C@H](NC(=O)[C@@H](CCCNC(=N)N)NC(=O)[C@@H](CCCNC(=N)N)NC(C)=O)CSCSC[C@@H](C(=O)N[C@H](CCCNC(=N)N)C(=O)N[C@H](CCCNC(=N)N)C(N)=O)NC(=O)[C@H](C(C)C)NC(=O)[C@@H]2CCCN2C(=O)[C@H](CC(=O)O)NC(=O)[C@H](Cc2ccc(O)cc2)NC(=O)[C@](C)(CO)NC1=O [peptide 7, Ac-rr-cyclo(c(methylene)-Prot3Ph-L-Bip-I-aMeS-YDPVC)-rr-NH2] (Ac-[dR][dR][dC][Pro(3R-Ph)]L[Bip]I[αMeS]YDPVC[dR][dR]-NH2; linker 3-13 via CH2)
- SOS GNE potency / binding, in words (KRAS^G12D): subnanomolar
- half-life ([1]; tissue homogenate): > 6.2 h
- IC50 (pERK, AsPC-1 cells; [2]): 3800 nM
- IC50 (pERK, AsPC-1 cells; [3]): 3900 nM
- activity in A375 counter screen, in words (pERK, A375 cells): no LDH release or activity
- LDH release / membrane integrity, in words (AsPC-1 cells): no LDH release

SMILES: CC[C@H](C)[C@@H]1NC(=O)[C@H](Cc2ccc(-c3ccccc3)cc2)NC(=O)[C@H](CC(C)C)NC(=O)[C@@H]2[C@@H](c3ccccc3)CCN2C(=O)[C@H](NC(=O)[C@@H](CCCNC(=N)N)NC(=O)[C@@H](CCCNC(=N)N)NC(=O)[C@H](CCCCN=[N+]=[N-])NC(C)=O)CSCSC[C@@H](C(=O)N[C@H](CCCNC(=N)N)C(=O)N[C@H](CCCNC(=N)N)C(N)=O)NC(=O)[C@H](C(C)C)NC(=O)[C@@H]2CCCN2C(=O)[C@H](CC(=O)O)NC(=O)[C@H](Cc2ccc(O)cc2)NC(=O)[C@](C)(CO)NC1=O [peptide 9, Ac-Lys(N3)-rr-cyclo(c(methylene)-Prot3Ph-L-Bip-I-aMeS-YDPVC)-rr-NH2]
- IC50 (KRAS^G12D): < 1 nM
- half-life at 1 µM ([1]; HeLa cell homogenate): > 6.2 h
- IC50 (pERK, AsPC-1 cells; [2]): 6200 nM
- IC50 (pERK, AsPC-1 cells; [3]): 6800 nM
- EC50 (HeLa cells; read-out: NanoClick (HeLa) 4 h EC50, 4 h): 1490 nM
- EC50 (HeLa cells; read-out: NanoClick (HeLa) 18 h EC50, 18 h): 148 nM
- EC50 (HeLa cells; read-out: NanoClick permeability EC50 at 4 h, 4 h): 1500 nM
- EC50 (HeLa cells; read-out: NanoClick permeability EC50 at 18 h, 18 h): 150 nM
